Data as given in ChEMBL document CHEMBL1144077, “Cytotoxic lignans of Justicia ciliata” (J Nat Prod, 1999).
Values after ≈ are worked out from the molar mass of the structure shown. Active and inactive are the calls of the source. The rule behind the calls is not given here. Starred links: 1 amine or outer side, 2 acyl side, 3 side chain; linkers in the order of their positions; H or OH if unused. Positions of bridges follow the written chain, without caps; N, C: chain ends. Non-standard residues stand in square brackets, D forms with d. Residues, ends and D or L forms follow the SMILES beside them. Chains are numbered I, II in the order given. Actinocin(1to9) = Cc1c2oc3c(C)ccc(C(=O)[*:2])c3nc-2c(C(=O)[*:1])c(N)c1=O; NMeV = CN[C@H](C(=O)O)C(C)C; Sar = CNCC(=O)O

Experiments:
T-24 = experiment: Cytotoxicity against human T24 cells after 6 days by MTT assay; assay type: functional; details: for EC50: T-24, 144 h, read-out: ED50 (the source's name)
Method in brief: (§1)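 Human lines kept in DMEM with 10% FBS, 2 mM glutamine, penicillin/streptomycin. 1-3 × 10^3 cells/100 µL seeded, 6 h attachment, then medium replaced with fresh medium (plus 10 mM HEPES pH 7.3) holding a range of drug concentrations. Exposure 6 days, 37 °C, CO2. MTT (1 mg/mL stock, 10 µL) for 4 h, DMSO solubilization, absorbance 550 nm. ED50 in µg/mL.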

Ca-Ski = experiment: Cytotoxicity against human CaSki cells after 6 days by MTT assay; assay type: functional; details: for EC50: 144 h, read-out: ED50 (the source's name); method in brief: as §1
HT-3 = experiment: Cytotoxicity against human HT-3 cells after 6 days by MTT assay; assay type: functional; details: for EC50: Homo sapiens, HT-3, 144 h, read-out: ED50 (the source's name); method in brief: as §1
SiHa = experiment: Cytotoxicity against human SiHa cells after 6 days by MTT assay; assay type: functional; details: for EC50: Homo sapiens, SiHa, 144 h, read-out: ED50 (the source's name); method in brief: as §1
[1] = Cytotoxicity against mouse NIH/3T3-212 cells after 6 days by MTT assay; assay type: cell-based; details: for Activity: 144 h; for CC50 at 144 h: NIH/3T3-212 cells, read-out: ED50
Method in brief: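 212 cells (NIH/3T3 carrying inducible Ha-ras) kept in alpha-MEM with 10% calf serum and antibiotics. 1-3 × 10^3 cells/100 µL seeded, 6 h attachment, then fresh HEPES-supplemented (10 mM, pH 7.3) medium with graded drug concentrations for 6 days at 37 °C. MTT 4 h, DMSO dissolution, read at 550 nm. ED50 in µg/mL.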

PLC-PRF-5 = experiment: (§2) Cytotoxicity against human PLC/PRF/5 cells after 6 days by MTT assay; assay type: functional; method in brief: as §1
[2] = as §2; assay type: functional; details: PLC-PRF-5, 144 h, read-out: ED50 (the source's name); method in brief: as §1

Row | SMILES | Activity (T-24) | Activity (Ca-Ski) | Activity (HT-3) | Activity (SiHa) | Activity [1] | Activity (PLC-PRF-5) | EC50 (T-24) [µg/mL] | EC50 (Ca-Ski) [µg/mL] | EC50 (HT-3) [µg/mL] | EC50 (SiHa) [µg/mL] | CC50 at 144 h [1] [µg/mL] | EC50 [2] [µg/mL] | ED50 (HT-3) [×10⁻⁴ ug/ml] | ED50 (SiHa) [×10⁻⁴ ug/ml]
1 | COC(=O)C(Cc1ccc2c(c1)OCO2)C(Cc1ccc2c(c1)OCO2)C(=O)OC (stereo not drawn) | inactive | inactive | inactive | inactive | Not Active | inactive | – | – | – | – | – | – | – | –
2 | COc1ccc(-c2c3c(c(O)c4cc5c(cc24)OCO5)COC3=O)cc1OC | inactive | inactive | inactive | inactive | Not Active | inactive | – | – | – | – | – | – | – | –
3 | COc1ccc(-c2c3c(c(OC)c4cc5c(cc24)OCO5)COC3=O)cc1OC [CHINENSINAPHTHOL METHYL ETHER] | inactive | inactive | inactive | inactive | Not Active | inactive | – | – | – | – | – | – | – | –
4 | COc1cc(-c2c3c(c(OC)c4cc(OC)c(OC)cc24)COC3=O)ccc1O [CILINAPHTHALIDE A] | – | – | – | – | – | – | 1.3 (≈ 3.28 µM) | 3 (≈ 7.57 µM) | 0.3 (≈ 0.757 µM) | 6.4 (≈ 16.1 µM) | > 8 | 12 (≈ 30.3 µM) | – | –
5 | COc1ccc(-c2c3c(c(OC)c4cc(OC)c(OC)cc24)COC3=O)cc1OC [CILINAPHTHALIDE B] | inactive | inactive | inactive | inactive | Not Active | inactive | – | – | – | – | – | – | – | –
6 | Cc1c2oc3c(C)ccc(C(=O)N[C@@H]4C(=O)N[C@H](C(C)C)C(=O)N5CCC[C@H]5C(=O)N(C)CC(=O)N(C)[C@@H](C(C)C)C(=O)O[C@@H]4C)c3nc-2c(C(=O)N[C@@H]2C(=O)N[C@H](C(C)C)C(=O)N3CCC[C@H]3C(=O)N(C)CC(=O)N(C)[C@@H](C(C)C)C(=O)O[C@@H]2C)c(N)c1=O [DACTINOMYCIN] (I: T[dV]P[Sar][NMeV] / II: T[dV]P[Sar][NMeV]; ester I:1-I:C, II:1-II:C; linker I:N-II:N via Actinocin(1to9)) | – | – | – | – | – | – | 0.0015 (≈ 0.00119 µM) | 0.0019 (≈ 0.00151 µM) | – | – | – | 0.0014 (≈ 0.00112 µM) | 5.6 | 8.1
7 | COc1cc2c(OC)c3c(c(-c4ccc5c(c4)OCO5)c2cc1OC)C(=O)OC3 [JUSTICIDIN A] | – | – | – | – | – | – | 0.002 (≈ 0.00507 µM) | 0.003 (≈ 0.00761 µM) | 0.0018 (≈ 0.00456 µM) | 0.0074 (≈ 0.0188 µM) | 0.0227 (≈ 0.0576 µM) | 0.0022 (≈ 0.00558 µM) | – | –
8 | COc1cc2c(OC)c3c(c(-c4ccc5c(c4)OCO5)c2cc1OC)COC3=O [NEOJUSTICIN B] | inactive | inactive | inactive | inactive | Not Active | inactive | – | – | – | – | – | – | – | –
9 | COc1c2c(c(-c3ccc4c(c3)OCO4)c3cc4c(cc13)OCO4)C(=O)OC2 [TAIWANIN E METHYL ETHER] | – | – | – | – | – | – | 5 (≈ 13.2 µM) | > 8 | 2.6 (≈ 6.87 µM) | 6.1 (≈ 16.1 µM) | > 8 | 6.8 (≈ 18 µM) | – | –
